Test results reported in PubChem BioAssay.
The source made the active and inactive calls.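 How the source made its calls, unless noted: active means compounds giving at least 50% inhibition in the cell-based MKP-3 phosphatase rescue imaging test; inactive means the rest.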

What was measured:
[1] = inhibitors of TNFa-induced NFkB p65 translocation, primary screen, imaging, HUVEC, MLSMR starter and 10KST1 sets (AID 438;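 active means inhibition above 20% together with a positive visual image hit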;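 further: compound added about 3h40 before a 20 min TNFalpha stimulation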;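 on inhibition: signal is the nuclear over cytoplasmic p65 intensity ratio per well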); conditions: HUVEC TNFa-induced p65 nuclear translocation; cell count: measured here: nuclei count (cytotoxicity indicator), at 2.08 µM; inhibition: at 2 µM, stronger effect = higher value, 0% TNFa-plus-vehicle, 100% no-TNFa wells
[2] = inhibitors of E-selectin induction by TNFa, primary screen, imaging, HUVEC, immunofluorescence, MLSMR starter and 10KST1 sets (AID 487;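 active means visually confirmed hit in the image check and inhibition above 20%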;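 on inhibition: signal is fraction of cell area covered by stained E-selectin grains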;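 on nuclei count: 100% = median nuclei count of all wells on the same plate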); conditions: HUVEC TNFalpha-induced E-selectin immunofluorescence imaging, at 2 µM; inhibition: stronger effect = higher value; nuclei count: measured here: cell number, toxicity
[3] = DUSP6 inhibitors restoring Erk phosphorylation by chemical complementation, primary imaging in DUSP6-transfected HeLa (AID 609); conditions: HeLa MKP-3 transfected, phospho-Erk imaging KS statistic, at 10 µM, cells stimulated with TPA for 15 min;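 on inhibition: phospho-Erk level distribution per well compared with pooled transfected vehicle control wells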
[4] = molecular target: Dual specificity protein phosphatase 6 (Homo sapiens) (UniProt Q16828); assay: as above; conditions: HeLa MKP-3 transfected, phospho-Erk imaging KS statistic; at 10 µM; stronger effect = higher value; cells stimulated with TPA for 15 min
Dual specificity protein phosphatase 6 (Homo sapiens), sequence (Q16828 whole entry, looked up): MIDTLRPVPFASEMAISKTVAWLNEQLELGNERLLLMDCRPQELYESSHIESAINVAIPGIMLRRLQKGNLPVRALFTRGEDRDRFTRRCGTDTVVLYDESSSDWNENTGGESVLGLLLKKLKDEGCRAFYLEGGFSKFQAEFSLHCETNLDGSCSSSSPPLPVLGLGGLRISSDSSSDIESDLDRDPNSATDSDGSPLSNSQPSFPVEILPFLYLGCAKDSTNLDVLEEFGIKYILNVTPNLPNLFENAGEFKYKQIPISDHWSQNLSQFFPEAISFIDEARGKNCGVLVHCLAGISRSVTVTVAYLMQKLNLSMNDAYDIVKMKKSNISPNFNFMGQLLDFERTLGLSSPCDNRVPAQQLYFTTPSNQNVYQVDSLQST

[5] = molecular target: Voltage-gated potassium channel subunit beta-2 (Rattus norvegicus) (UniProt P62483); assay: KvBeta enzyme negative modulators, primary screen, biochemical, NADPH fluorescence (AID 622;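 active means fluorescence slope higher than the sample average by over 3 SD, cut at about -0.22 in these data, passing the limit was not always enough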;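 further: slope of raw intensity against log time taken from 70 to 1610 s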); conditions: recombinant KvBeta, 4-cyanobenzaldehyde reduction, at 10 µM, stronger effect = higher value
Voltage-gated potassium channel subunit beta-2 (Rattus norvegicus), sequence (P62483 whole entry, looked up): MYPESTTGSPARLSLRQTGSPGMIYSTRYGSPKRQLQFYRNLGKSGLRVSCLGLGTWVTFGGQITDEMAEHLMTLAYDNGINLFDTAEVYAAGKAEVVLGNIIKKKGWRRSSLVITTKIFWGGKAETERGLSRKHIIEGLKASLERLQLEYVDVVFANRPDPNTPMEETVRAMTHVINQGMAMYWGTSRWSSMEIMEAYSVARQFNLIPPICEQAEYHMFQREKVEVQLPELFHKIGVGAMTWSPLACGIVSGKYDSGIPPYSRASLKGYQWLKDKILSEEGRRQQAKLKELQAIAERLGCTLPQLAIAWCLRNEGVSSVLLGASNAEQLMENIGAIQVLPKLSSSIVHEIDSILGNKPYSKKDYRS

[6] = molecular target: Voltage-gated potassium channel subunit beta-2 (Rattus norvegicus) (UniProt P62483); assay: KvBeta positive modulators, primary screen, biochemical, NADPH fluorescence (AID 623;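 active means NADPH fluorescence slope more negative than the mean of all samples by about 3 SD, 99.7% confidence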;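 further: fluorescence intensity change per second fitted from 20 to 320 s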); conditions: Recombinant KvBeta, NADPH fluorescence decrease slope, 10 min; at 10 µM; stronger effect = lower value
[7] = molecular target: Muscarinic acetylcholine receptor M4 (Homo sapiens) (UniProt P08173); assay: compounds altering M4/GIRK thallium flux, either direction, primary screen, M4 allosteric agonist project, cell-based, HEK293 M4/GIRK, BTC-AM (AID 625;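 active means fluorescence slope after compound addition differing from the mean of all tested samples at 99.7% confidence, mostly higher but some lower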;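 further: thallium influx through GIRK channels coupled to M4 in HEK293 cells with BTC-AM dye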); conditions: at 10 µM, actives lie on both sides
Muscarinic acetylcholine receptor M4 (Homo sapiens), sequence (P08173 whole entry, looked up): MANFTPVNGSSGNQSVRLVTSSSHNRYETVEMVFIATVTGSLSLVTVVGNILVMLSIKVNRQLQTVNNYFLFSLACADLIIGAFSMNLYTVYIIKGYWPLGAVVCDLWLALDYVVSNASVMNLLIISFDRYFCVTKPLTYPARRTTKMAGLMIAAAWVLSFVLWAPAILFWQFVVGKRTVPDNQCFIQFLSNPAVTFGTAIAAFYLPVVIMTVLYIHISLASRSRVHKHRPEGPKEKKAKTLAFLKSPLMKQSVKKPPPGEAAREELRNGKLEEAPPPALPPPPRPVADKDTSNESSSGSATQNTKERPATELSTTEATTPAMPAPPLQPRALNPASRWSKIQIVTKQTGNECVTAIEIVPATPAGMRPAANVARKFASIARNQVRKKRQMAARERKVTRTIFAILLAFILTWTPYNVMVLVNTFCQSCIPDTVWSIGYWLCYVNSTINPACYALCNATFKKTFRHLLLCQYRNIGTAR
How it was run: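 System: HEK293 cells with M4 receptor and GIRK channels | Incubation: Cells overnight at 37 °C, BTC-AM loading 1 h, reads 2 min total | Technique: Kinetic BTC-AM fluorescence sampled at 1 Hz, 10 s pre-addition baseline | Measure: Post-addition slope, 15–24 s, of baseline-normalized fluorescence | Control set: Carbachol positive, DMSO negative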

[8] = inhibitors of larval lipid processing in zebrafish, primary screen, whole organism, PED6 fluorescence, gall bladder and intestine (AID 686;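 active means a full or partial loss of lipid-probe fluorescence in the fish gall bladder, intestine or both, judged by eye; inactive means no fluorescence loss, or compound toxic to the fish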;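 further: larvae 5 to 7 days old with five fish per well; signal comes from phospholipase A2 cleavage of quenched PED6 carried via bile; overnight exposure to compound and PED6 before scoring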); conditions: Zebrafish larvae PED6 lipid processing, fluorescence scoring; screened at 20 µM (by protocol)
How it was run: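 Test system – live zebrafish larvae aged 5-7 days, whole organism · Buffer or medium – E3 fish medium · Reagent – quenched phospholipase substrate PED6, 100 nM final, ingested by larvae · Doses – 20 µM single dose · Incubation – overnight compound and PED6 incubation · Technique – visual fluorescence microscopy scoring of gall bladder, gut · Read-out basis – visual per-well fluorescence inhibition score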

[9] = inhibitors of Chlamydomonas gravitaxis, primary screen, whole organism, Chlamydomonas reinhardtii, WT vs cilia-less mutant, absorbance, 96-well (AID 463189;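 active means inhibition at or above 50% relative to wild type and mutant plate controls; inactive means inhibition below 50%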;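 further: 0% = wild type cc124 cells in DMSO and 100% = ciliumless bld1 mutant cells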); conditions: OD600 absorbance, 2 days, at 10 µM, stronger effect = higher value
[10] = measured here: cell density z-score
[11] = measured here: nuclear c-Myc green intensity z-score
[12] = measured here: nuclear pErk red intensity z-score, stronger effect = higher value

Compound | cell count [1] | inhibition [1] | inhibition [2] | nuclei count [2] [%] | z-score [3, 10] | z-score [3, 11] | z-score [3, 12] | inhibition [4] | fluorescence slope [5] | NADPH fluorescence slope [6] | fluorescence slope [7] | outcome [8] | inhibition [9]
C=CCNc1nc(NCc2ccccc2)c(C#N)c2c1CN(C)CC2 | 592 | -6.3% (inactive) | -14.9% (inactive) | 156 | 0.516 | -0.0927 | 0.356 | -2.09% (inactive) | -0.407 (inactive) | -5.5e-05 (inactive) | 0.00402 (inactive) | inactive | 21.1% (inactive)
CCOC(=O)c1c(C)n(C)c2ccc(O)c(CN3CCCCC3)c12 | 616 | 9.7% (inactive) | -7.7% (inactive) | 92.8 | -0.792 | 0.194 | -0.0734 | -15.1% (inactive) | -0.442 (inactive) | -3.9e-05 (inactive) | 0.00334 (inactive) | inactive | 22.8% (inactive)
Cc1ccc(N(CC(O)CN(C)C)S(=O)(=O)c2ccccc2)cc1 (stereo not drawn) | 587 | -9.4% (inactive) | 6.4% (inactive) | 192 | 1.28 | -0.151 | 0.0736 | -4.59% (inactive) | -0.384 (inactive) | -7.3e-05 (inactive) | 0.00579 (inactive) | inactive | 11.5% (inactive)
Cc1c(C)c2cc(Cl)c(O)c(CN3CCCC(C)C3)c2oc1=O (stereo not drawn) | 540 | -4.7% (inactive) | 45.7% (inactive) | 94.2 | 0.999 | 0.842 | -1.58 | 9.37% (inactive) | -0.0221 (inactive) | -5.4e-06 (inactive) | 0.00608 (inactive) | inactive | -7.68% (inactive)
CCOc1ccc(S(=O)(=O)NC(C)(C)C)cc1-c1nc2c(C(C)(C)C)nn(C)c2c(=O)[nH]1 | 654 | -6.1% (inactive) | -8.5% (inactive) | 99.3 | 2.17 | -1.88 | -0.971 | 31.4% (inactive) | -0.462 (inactive) | -5.9e-05 (inactive) | 0.0055 (inactive) | inactive | 88.4% (active)
CCSc1nc2sc3c(c2c2nnc(SCC(=O)NCc4ccco4)n12)CCCC3 | 550 | -5.1% (inactive) | -12.4% (inactive) | 178 | -0.011 | -1.17 | -1.17 | 1.9e-07% (inactive) | -0.399 (inactive) | -1.1e-05 (inactive) | 0.00576 (inactive) | inactive | 9.13% (inactive)
COc1ccc(CCn2c(=N)c(C(=O)NCc3ccco3)cc3c(=O)n4ccccc4nc32)cc1OC | 633 | -2.8% (inactive) | -94.3% (inactive) | 174 | 1.26 | -0.19 | 0.299 | 14.4% (inactive) | -0.507 (inactive) | -2.1e-05 (inactive) | 0.00335 (inactive) | inactive | -2.16% (inactive)
O=c1c2c3c(sc2n2cnnc2n1C1CCCCC1)CCC3 | 363 | -3.6% (inactive) | -2% (inactive) | 172 | -0.995 | -0.714 | 0.683 | -2.59% (inactive) | -0.434 (inactive) | -0.000131 (inactive) | 0.00453 (inactive) | inactive | 33.2% (inactive)
O=C(O)c1cc2sccc2s1 | 643 | 0% (inactive) | 23.1% (inactive) | 160 | 0.481 | -0.0742 | -0.912 | -6.48% (inactive) | -0.465 (inactive) | -2.7e-05 (inactive) | 0.005 (inactive) | inactive | -3.38% (inactive)
Clc1ccc(-n2ncc3c(N4CCCC4)ncnc32)cc1 | 589 | -9.4% (inactive) | -131% (inactive) | 94.9 | -3.24 | 1.27 | 1.5 | 7.42% (inactive) | -0.411 (inactive) | -5e-05 (inactive) | 0.00915 (inactive) | inactive | 134% (active)
O=C(CC(c1ccco1)S(=O)(=O)c1ccccc1)c1ccc(F)cc1 (stereo not drawn) | 585 | -2% (inactive) | -105% (inactive) | 138 | -0.324 | 0.355 | 1.32 | -14.6% (inactive) | -0.413 (inactive) | -0.000113 (inactive) | 0.00466 (inactive) | inactive | 28.8% (inactive)
CCCCn1c(=O)n(C)c(=O)c2c3c(sc21)COC(C)(C)C3 | 589 | -5.2% (inactive) | -64.5% (inactive) | 144 | -0.346 | -0.449 | -0.806 | 1.63% (inactive) | -0.447 (inactive) | -1.3e-06 (inactive) | 0.00382 (inactive) | inactive | 43.8% (inactive)
CC1(C)NC(=O)N(CC(O)COc2cc3ccccc3cc2C(=O)N2CCCCC2)C1=O (stereo not drawn) | 595 | -11.9% (inactive) | 5.9% (inactive) | 157 | 0.439 | 1.12 | -0.435 | 5.42% (inactive) | -0.383 (inactive) | 2.1e-06 (inactive) | 0.00552 (inactive) | inactive | 33.9% (inactive)
Cc1ccc(Cn2ncc3c(N4CCOCC4)ncnc32)cc1 | 551 | -1.3% (inactive) | -9.4% (inactive) | 152 | 0.711 | -0.178 | 0.142 | 7.93% (inactive) | -0.363 (inactive) | -3.8e-05 (inactive) | 0.00641 (inactive) | inactive | -4.03% (inactive)
O=C(O)c1ccnc(C(=O)O)c1 | 585 | -4.6% (inactive) | -82% (inactive) | 145 | 0.403 | 0.277 | 1 | -4.59% (inactive) | -0.434 (inactive) | -0.000101 (inactive) | 0.00626 (inactive) | inactive | 24.1% (inactive)
CC1N(O)C(c2ccc(Cl)cc2Cl)N(O)C1(C)C (stereo not drawn) | 482 | 1.9% (inactive) | -3.5% (inactive) | 94.1 | -0.283 | -1.5 | 1.54 | 7.93% (inactive) | -0.347 (inactive) | 9.2e-07 (inactive) | 0.00632 (inactive) | inactive | 43.1% (inactive)
CC12CN3CC(C)(CN(C1)C3c1ccc(Br)cc1O)C2 (stereo not drawn) | 576 | -3% (inactive) | -162% (inactive) | 138 | 0.885 | -1.75 | -1.65 | 5.42% (inactive) | -0.472 (inactive) | -8.8e-05 (inactive) | 0.00399 (inactive) | inactive | 4.37% (inactive)
CCOC(=O)C1=C(N)N2C(=O)CSC2=C(C(=O)OC)C1 | 523 | 1.5% (inactive) | -111% (inactive) | 138 | 0.366 | 1.6 | -1.91 | 5.42% (inactive) | -0.476 (inactive) | -0.000109 (inactive) | 0.00418 (inactive) | inactive | -0.259% (inactive)
CCOC(=O)CNC(=O)CCCCCC(=O)NCC(=O)OCC | 367 | -1.3% (inactive) | -27.8% (inactive) | 132 | -0.497 | 0.819 | 0.154 | 11.4% (inactive) | -0.431 (inactive) | -9.3e-05 (inactive) | 0.00362 (inactive) | inactive | 21.4% (inactive)
CCCCOc1ccccc1C(=O)NCCCCCC(=O)O | 375 | -2.6% (inactive) | -80.5% (inactive) | 150 | 1.24 | -0.608 | 1.41 | -0.584% (inactive) | -0.462 (inactive) | -0.000119 (inactive) | 0.00571 (inactive) | inactive | 19.6% (inactive)
CCc1ccc(NC(=O)CSC2=C(C#N)C(c3ccc4c(c3)OCO4)CC(=O)N2)cc1 (stereo not drawn) | 599 | -14% (inactive) | 41.8% (inactive) | 91.1 | 1.39 | -1.52 | -0.214 | 22.7% (inactive) | -0.491 (inactive) | -4.6e-05 (inactive) | 0.00667 (inactive) | inactive | -5% (inactive)
